ChEMBL document CHEMBL2169867, “Novel β-amino acid derivatives as inhibitors of cathepsin A” (J Med Chem, 2012)
One block for each compound: values may come before it. The source made the active and inactive calls. The rule behind the calls is not given here.

How the values were obtained:
[1] = Lipophilicity, log D of the compound; type: physicochemical; conditions: octanol/water
[2] = Drug metabolism in rat liver microsomes; type: ADME, Microsome; conditions: read-out: Drug metabolism
[3] = Drug metabolism in human liver microsomes; type: ADME, Microsome; conditions: read-out: Drug metabolism
[4] = Genotoxicity in micronucleus
[5] = target: Voltage-gated inwardly rectifying potassium channel KCNH2 (Homo sapiens, UniProt Q12809); assay: Inhibition of human ERG
[6] = Oral bioavailability in Sprague-Dawley rat at 10 mg/kg; type: ADME, organism-based; conditions: in vivo
CYP3A4 = CYP3A4 (Homo sapiens, UniProt P08684); assay: Induction of CYP3A4 relative to control; type: ADME; conditions: human
[7] = Solubility of the compound; type: physicochemical
Neprilysin = Neprilysin (Homo sapiens, UniProt P08473); assay: Inhibition of human recombinant NEP using Mca-RPPGFSAFK(Dnp)-OH as substrate incubated for 15 mins prior to substrate addition measured after 20 to 30 mins by fluorimetric analysis
How it was run: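 Recombinant human NEP and inhibitor preincubated 15 min at room temperature in reaction buffer, then substrate added. Fluorescence read after 20-30 min at room temperature. % inhibition and IC50 calculated against internal high and low controls.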

Salmonella typhimurium = assay: Genotoxicity against Salmonella typhimurium by AMES test; type: toxicity, organism-based; conditions: salmonella enterica subsp. enterica serovar typhimurium
Mus musculus [8] = assay: Cardioprotective activity against angiotensin 2-induced cardiac hypertrophy in B6.129P2-ApoE/J mouse assessed as mean arterial pressure at 100 mg/kg, po administered QD after 4 weeks (reference value: 99.03 6.82 mmHg); type: functional, Heart
[9] = Cmax in Sprague-Dawley rat heart at 10 mg/kg, po; type: ADME, organism-based; design: dose 10 mg/kg, route oral
How it was run: (§1)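 Male Sprague-Dawley rats; single oral 10 mg/kg in glycofurol 75 (19%)/Cremophor RH40 (6%)/water (75%). Plasma and heart sampled at eight time points over 24 h, three animals per time point, nonserial design. Heart homogenized with water (2 g per 1 g tissue). Concentrations measured by LC-MS/MS with a structurally related internal standard; AUC(0-inf) taken from plasma concentration-time curves.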

[10] = target: Cathepsin A (Homo sapiens); assay: Inhibition of cathepsin A
Mus musculus [11] = assay: Toxicity in B6.129P2-ApoE/J mouse assessed as body weight at 100 mg/kg, po administered QD after 4 weeks (reference value: 30.48 0.52 g); type: organism-based; design: dose 100 mg/kg, route oral; conditions: in vivo, 672 h
[12] = Cmax in Sprague-Dawley rat plasma at 10 mg/kg, po; type: ADME, organism-based; design: dose 10 mg/kg, route oral; how it was run: as §1
[13] = target: T1, Lysosomal protective protein (Homo sapiens, UniProt P10619); assay: Inhibition of human recombinant Myc-His10-tagged cathepsin A expressed in baculovirus infected Sf9 cells using BodipyFL labeled bradykinin as substrate incubated for 15 mins prior to substrate addition measured after 15 mins by fluorimetric analysis
T1 sequence (P10619 whole entry): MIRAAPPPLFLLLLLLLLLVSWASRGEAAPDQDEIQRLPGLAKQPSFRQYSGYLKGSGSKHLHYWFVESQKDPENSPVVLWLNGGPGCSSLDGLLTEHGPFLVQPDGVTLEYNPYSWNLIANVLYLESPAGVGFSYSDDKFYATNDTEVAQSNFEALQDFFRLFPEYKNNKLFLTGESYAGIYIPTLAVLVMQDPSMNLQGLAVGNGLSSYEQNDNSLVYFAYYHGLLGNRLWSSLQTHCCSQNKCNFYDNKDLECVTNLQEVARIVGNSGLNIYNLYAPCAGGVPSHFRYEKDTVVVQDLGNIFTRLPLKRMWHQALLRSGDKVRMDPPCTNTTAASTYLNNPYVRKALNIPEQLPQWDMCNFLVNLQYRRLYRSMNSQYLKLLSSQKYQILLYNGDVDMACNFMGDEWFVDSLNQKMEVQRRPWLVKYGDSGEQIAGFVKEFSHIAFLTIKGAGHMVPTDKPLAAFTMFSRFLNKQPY

Mus musculus [14] = assay: Cardioprotective activity against angiotensin 2-induced cardiac hypertrophy in B6.129P2-ApoE/J mouse assessed as left ventricular end diastolic pressure at 100 mg/kg, po administered QD after 4 weeks (reference value: 15.49 1.95 mmHg); type: functional, Heart left ventricle
Rattus norvegicus [15] = assay: Antihypertensive activity in Wistar rat assessed as bradykinin-dependent diuresis at 1 mg/kg, iv administered as bolus measured as urine flow rate (reference value: 11.6 uL/min); type: functional
Mus musculus [16] = assay: Ratio of left ventricular wet weight to body weight in B6.129P2-ApoE/J mouse at 100 mg/kg, po administered QD after 4 weeks (reference value: 5.99 0.28 mg/g); type: functional
Rattus norvegicus [17] = assay: Antihypertensive activity in Wistar rat assessed as increase in bradykinin level in urine at 30 mg/kg, po relative to vehicle-treated control; type: functional
How it was run: (§2)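 Male Wistar rats dosed po at 30 mg kg⁻¹ day⁻¹. Urine collected over 6 h before and after treatment. Bradykinin measured by commercial RIA; creatinine excretion also determined. Mean ± SEM, n = 9-10; paired t test.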

[18] = AUC (0 to infinity) in Sprague-Dawley rat plasma at 10 mg/kg, po; type: ADME, organism-based; design: time infinity, dose 10 mg/kg, route oral; how it was run: as §1
Mus musculus [19] = assay: Cardioprotective activity against angiotensin 2-induced cardiac hypertrophy in B6.129P2-ApoE/J mouse assessed as left ventricular wet weight at 100 mg/kg, po administered QD after 4 weeks (reference value: 182.03 […]); type: functional, Heart left ventricle
Rattus norvegicus [20] = assay: Antihypertensive activity in Wistar rat assessed as bradykinin-dependent diuresis at 10 mg/kg, iv administered as bolus measured as urine flow rate in presence of HOE140 (reference value: 11.6 uL/min); type: functional
How it was run: (§3)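 Anesthetized male Wistar rats prepared with urethane, carotid/jugular cannulae, continuous albumin-saline infusion and ureteral urine collection. Compound given as iv bolus at 10 mg/kg, alone or with HOE140 0.5 mg/kg iv. Urine volume measured over five successive 20 min periods; two-way ANOVA with Bonferroni post-tests, p < 0.05.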

Rattus norvegicus [21] = assay: Cardioprotective activity against ventricular ischemia/reperfusion in Wistar rat assessed as duration of burst-pacing-induced atrial fibrillation at 30 mg/kg, po administered QD after 3 months (reference value: 25.00 18.09 s); type: functional, Cardiac atrium
Rattus norvegicus [22] = assay: Antihypertensive activity in Wistar rat assessed as bradykinin-dependent diuresis at 10 mg/kg, iv administered as bolus measured as urine flow rate (reference value: 11.6 uL/min); type: functional; how it was run: as §3
Mus musculus [23] = assay: Cardioprotective activity against angiotensin 2-induced cardiac hypertrophy in B6.129P2-ApoE/J mouse assessed as left ventricular relaxation time at 100 mg/kg, po administered QD after 4 weeks (reference value: 8.73 0.41 ms); type: functional, Heart left ventricle
[24] = AUC (0 to infinity) in Sprague-Dawley rat heart at 10 mg/kg, po; type: ADME, organism-based; design: time infinity, dose 10 mg/kg, route oral; how it was run: as §1
Mus musculus [25] = assay: Cardioprotective activity against angiotensin 2-induced cardiac hypertrophy in B6.129P2-ApoE/J mouse assessed as left ventricular end systolic pressure at 100 mg/kg, po administered QD after 4 weeks (reference value: 139.36 9.79 mmHg); type: functional, Heart left ventricle
Mus musculus [26] = assay: Cardioprotective activity against angiotensin 2-induced cardiac hypertrophy in B6.129P2-ApoE/J mouse assessed as heart rate at 100 mg/kg, po administered QD after 4 weeks (reference value: 403.23 7.98 bpm); type: functional
Rattus norvegicus [27] = assay: Effect on glomerular filtration rate in Wistar rat assessed as change in creatinine excretion at 30 mg/kg, po relative to vehicle-treated control; type: functional, organism-based; design: dose 30 mg/kg; how it was run: as §2
Mus musculus [28] = assay: Cardioprotective activity against angiotensin 2-induced cardiac hypertrophy in B6.129P2-ApoE/J mouse assessed as ejection fraction at 100 mg/kg, po administered QD after 4 weeks (reference value: 51.14 2.49 %); type: functional, Heart

CYP3A4, sequence (P08684 whole entry): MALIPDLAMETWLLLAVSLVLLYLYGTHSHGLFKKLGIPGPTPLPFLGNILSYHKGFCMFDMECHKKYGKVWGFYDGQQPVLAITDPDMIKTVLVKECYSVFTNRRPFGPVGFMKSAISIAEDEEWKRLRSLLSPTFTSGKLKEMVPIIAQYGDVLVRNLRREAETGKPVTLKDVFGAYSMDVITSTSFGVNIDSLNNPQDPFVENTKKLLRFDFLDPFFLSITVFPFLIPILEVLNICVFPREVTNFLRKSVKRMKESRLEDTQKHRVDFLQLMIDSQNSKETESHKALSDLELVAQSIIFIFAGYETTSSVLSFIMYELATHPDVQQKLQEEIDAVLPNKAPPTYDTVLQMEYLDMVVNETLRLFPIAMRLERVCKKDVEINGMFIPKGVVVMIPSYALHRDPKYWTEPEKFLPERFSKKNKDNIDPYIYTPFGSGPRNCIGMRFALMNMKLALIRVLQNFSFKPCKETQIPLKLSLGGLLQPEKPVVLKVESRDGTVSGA
Neprilysin, sequence (P08473 whole entry): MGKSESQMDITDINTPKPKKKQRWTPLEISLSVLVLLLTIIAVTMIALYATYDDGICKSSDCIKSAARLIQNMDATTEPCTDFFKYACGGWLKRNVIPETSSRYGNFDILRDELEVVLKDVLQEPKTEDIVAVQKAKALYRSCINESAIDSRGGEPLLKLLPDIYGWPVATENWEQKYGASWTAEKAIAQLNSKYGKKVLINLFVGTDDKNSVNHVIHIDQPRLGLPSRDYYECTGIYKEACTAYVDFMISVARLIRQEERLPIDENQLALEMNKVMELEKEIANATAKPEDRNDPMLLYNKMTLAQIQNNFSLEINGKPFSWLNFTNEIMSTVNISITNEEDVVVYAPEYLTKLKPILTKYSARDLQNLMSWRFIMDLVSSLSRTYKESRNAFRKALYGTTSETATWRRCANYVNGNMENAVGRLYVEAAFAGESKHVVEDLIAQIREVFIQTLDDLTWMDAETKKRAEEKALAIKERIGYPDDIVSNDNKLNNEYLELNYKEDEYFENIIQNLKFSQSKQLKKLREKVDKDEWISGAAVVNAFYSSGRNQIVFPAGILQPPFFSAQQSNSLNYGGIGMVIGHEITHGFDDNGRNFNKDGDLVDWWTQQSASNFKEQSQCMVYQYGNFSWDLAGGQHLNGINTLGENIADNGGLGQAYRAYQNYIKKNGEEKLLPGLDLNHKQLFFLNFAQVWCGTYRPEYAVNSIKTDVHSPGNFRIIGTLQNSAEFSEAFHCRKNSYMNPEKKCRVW
Voltage-gated inwardly rectifying potassium channel KCNH2, sequence (Q12809 whole entry): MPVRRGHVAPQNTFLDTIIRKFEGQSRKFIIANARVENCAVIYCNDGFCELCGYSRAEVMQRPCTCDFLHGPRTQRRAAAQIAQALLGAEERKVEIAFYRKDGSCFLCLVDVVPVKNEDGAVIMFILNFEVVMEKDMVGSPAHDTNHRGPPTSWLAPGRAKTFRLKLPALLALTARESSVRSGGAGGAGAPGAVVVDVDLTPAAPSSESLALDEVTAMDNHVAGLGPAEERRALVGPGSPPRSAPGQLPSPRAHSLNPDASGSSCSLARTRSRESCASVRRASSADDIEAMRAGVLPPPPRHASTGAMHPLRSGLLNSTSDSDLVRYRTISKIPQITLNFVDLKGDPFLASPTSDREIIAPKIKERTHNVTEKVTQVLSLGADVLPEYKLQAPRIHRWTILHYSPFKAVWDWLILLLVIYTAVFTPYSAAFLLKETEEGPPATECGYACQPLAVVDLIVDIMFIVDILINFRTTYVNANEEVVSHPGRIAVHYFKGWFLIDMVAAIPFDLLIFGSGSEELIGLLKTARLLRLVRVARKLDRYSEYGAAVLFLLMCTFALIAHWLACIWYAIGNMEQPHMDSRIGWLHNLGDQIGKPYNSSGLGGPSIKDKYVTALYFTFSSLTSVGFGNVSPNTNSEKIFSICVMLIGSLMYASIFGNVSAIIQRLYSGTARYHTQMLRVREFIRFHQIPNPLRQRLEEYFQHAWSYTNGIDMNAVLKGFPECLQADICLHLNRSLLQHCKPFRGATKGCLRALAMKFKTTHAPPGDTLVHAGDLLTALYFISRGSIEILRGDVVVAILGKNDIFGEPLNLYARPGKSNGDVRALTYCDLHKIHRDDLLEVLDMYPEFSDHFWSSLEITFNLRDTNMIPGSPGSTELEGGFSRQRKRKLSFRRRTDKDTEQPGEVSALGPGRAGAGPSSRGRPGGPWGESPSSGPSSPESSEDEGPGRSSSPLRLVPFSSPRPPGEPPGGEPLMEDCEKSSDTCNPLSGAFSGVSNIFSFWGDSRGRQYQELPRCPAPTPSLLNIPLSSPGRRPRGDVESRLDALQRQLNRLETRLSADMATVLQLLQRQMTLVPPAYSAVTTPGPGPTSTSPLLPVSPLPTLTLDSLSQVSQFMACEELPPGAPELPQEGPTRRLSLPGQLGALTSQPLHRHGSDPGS

logD [1]: -0.16 | metabolised [2]: 10% | metabolised [3]: 10% | bioavailability [6]: < 5% | Emax (CYP3A4): 0% | solubility [7]: > 180 µg/mL | inhibition (Neprilysin): Active
SMILES: Cc1ccccc1[C@H](CC(=O)O)NC(=O)c1cc(=O)n(-c2ccccc2F)[nH]1
Activity [4]: Non-toxic | IC50 [5]: > 10000 nM | Activity (Salmonella typhimurium): Non-toxic

Cmax [9]: 3720 ng/mL | IC50 [10]: 26 nM | Cmax [12]: 22200 ng/mL | IC50 [13]: 26 nM | Emax (CYP3A4): 9% | AUC(0-inf) [18]: 130000 ng·h/mL | IC50 (Neprilysin): 1900 nM | AUC(0-inf) [24]: 16000 ng·h/mL
SMILES: COc1cc(C(=O)N[C@@H](CC(=O)O)c2ccccc2C)nn1-c1ccccc1F
Activity (Mus musculus [8]): 95.88 mmHg | Activity (Mus musculus [11]): 29.63 g | Activity (Mus musculus [14]): 8.32 mmHg | Activity (Rattus norvegicus [15]): 14.3 µL/min | Ratio (Mus musculus [16]): 4.84 mg/g | fold change (FC) (Rattus norvegicus [17]): 2 | Activity (Mus musculus [19]): 142.69 mg | Activity (Rattus norvegicus [20]): 15.3 µL/min | Time (Rattus norvegicus [21]): 0.69 s | Activity (Rattus norvegicus [22]): 18.3 µL/min | Time (Mus musculus [23]): 7.05 ms | Activity (Mus musculus [25]): 129.95 mmHg | Activity (Mus musculus [26]): 407.11 bpm | Activity (Rattus norvegicus [27]): inactive | Activity (Mus musculus [28]): 57.89%
